Screening data from PubChem BioAssay.
The list is not random: actives were taken first. Their share in the collection is about 2.9%.
Ecoli tolC = blocks growth of E. coli BW25113 tolC mutant; growth inhibition, % at 10 µM (by protocol); AID 573; OD615; 65,000 compounds, 2.2% hits;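 active means growth inhibition at or above a cutoff equal to the mean over every tested compound plus 3 SD, cut at about 60% in these data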;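 further: growth measured after 20 h incubation at 37 °C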
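Test system – E. coli BW25113 ΔtolC::kan, tolC deletion mutant strain · Detection – OD at 615 nm · Buffer or medium – LB with kanamycin 50 µg/mL · Times – 20 h compound exposure of bacteria at 37 °C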
Hsp90 inh = displaces geldanamycin probe from tumor Hsp90; NCI-N417 lysate Hsp90, Cy3B-geldanamycin FP displacement; P07900; 64,000 compounds, 0.35% hits; AID 429; inhibition, % at 30 µM;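 active means inhibition above 50%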;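 further: 0% = tracer plus lysate wells and 100% = tracer alone without lysate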
BAP1 inh = human BAP1 deubiquitinase inhibition | Q92560 | recombinant BAP1, Ub-AMC hydrolysis fluorescence kinetic; active compounds read low | calls only at 20 µM | AID 436 | 72,000 compounds, 0.48% hits;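 active means activity remaining at or below 50% of control, provided the compound also passes the data quality filters; inactive means the rest, including low values that fail the filters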;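 further: 100% = DMSO wells rate and 0% = substrate alone blank rate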
E coli RNAP = blocks E. coli RNA polymerase transcription; fluorescence transcription assay; inhibition, %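 (tested at 10 µM)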; 62,000 compounds, 0.2% hits; AID 559; in the data active means inhibition above about 20%;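 further: 0% = enzyme without compound and 100% = no enzyme blank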
Cdc25B inh = human M-phase inducer phosphatase 2 inhibition | P30305 | recombinant Cdc25B, OMFP fluorescence Ex485/Em525 | inhibition, %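 (compounds tested at 10 µM final in the well)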 | 65,000 compounds, 0.1% hits | AID 368; in the data active means inhibition above about 50%
MKP-1 inh = inhibitors of human MKP-1 phosphatase; P28562; recombinant MKP-1, OMFP hydrolysis fluorescence; inhibition, %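 (compounds tested at a single concentration somewhere between 10 and 100 µM)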; AID 374; 65,000 compounds, 0.15% hits;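 active means inhibition above about 50%, limit read from the data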;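 further: 0% = DMSO max control wells and 100% = wells with enzyme stopped by NaOH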
Target sequence (P28562 whole entry, looked up): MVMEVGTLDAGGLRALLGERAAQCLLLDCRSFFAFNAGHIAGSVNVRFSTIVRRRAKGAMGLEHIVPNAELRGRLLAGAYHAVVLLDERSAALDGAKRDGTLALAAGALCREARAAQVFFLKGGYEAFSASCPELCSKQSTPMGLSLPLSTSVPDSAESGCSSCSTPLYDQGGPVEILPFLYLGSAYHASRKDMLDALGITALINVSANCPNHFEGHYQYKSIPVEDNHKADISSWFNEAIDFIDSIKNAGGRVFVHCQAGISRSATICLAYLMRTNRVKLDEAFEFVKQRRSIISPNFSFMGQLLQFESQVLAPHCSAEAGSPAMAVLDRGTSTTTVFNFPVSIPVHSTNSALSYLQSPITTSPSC
The depositor's hits bear a star; i = inactive; / = no result shown; + = active, no number.

SMILES	Ecoli tolC	Hsp90 inh	BAP1 inh	E coli RNAP	Cdc25B inh	MKP-1 inh
O=C(CSc1nc2c(cnn2-c2ccccc2)c(=O)[nH]1)c1ccc(Cl)cc1	16.3	3.6	/	12.0	35.0	56.3*
S=c1nc(-c2cccc(Br)c2)[nH][nH]1	4.3	-0.6	i	5.9	-7.8	-12.4
O=C(CSc1nnc(-c2ccc(Cl)cc2)n1Cc1ccco1)Nc1ccc2c(c1)OCCO2	25.4	-1.9	i	-3.5	6.4	3.6
Cc1cc(NC(=O)C2CCCCC2)nc2c1c(=O)oc1ccccc12	76.2*	-4.0	i	4.2	0.0	26.5
CC(C)c1ccc(OCc2nc(-c3ccccn3)no2)c(Br)c1	96.2*	-4.3	i	9.1	5.4	10.6
CCOC(=O)c1nnn(-c2nonc2N)c1CSc1ccc(C)cc1	40.1	-2.7	i	5.6	-22.2	3.8
CSc1nc(-c2ccccc2)nc(N2CCCC2)c1C(C)=O	75.2*	1.4	i	0.3	-9.3	-2.8
COC(=O)c1ccc(NC(=O)c2cccc([N+](=O)[O-])c2)cc1	/	/	i	/	/	/
CC(C)Cn1c(CN(C)Cc2ccccc2)nc2c1c(=O)n(C)c(=O)n2C	2.1	-3.9	i	5.8	-5.0	1.6
Cc1nn(-c2ccccc2)c(C)c1C(=O)OCC(=O)c1c(N)n(CC(C)C)c(=O)n(C)c1=O	1.0	-6.9	i	-0.3	-8.9	35.0
CCOC(=O)Nc1ccc2c(c1)N(C(=O)N1CCN(C)CC1)c1ccccc1S2	64.9*	-2.5	i	6.8	7.9	2.0
Cc1ccc(Nc2cc(C)nn2-c2nc(C)cc(C)n2)cc1	12.7	-1.5	i	5.9	-6.8	29.1
CCOc1ccc2nc(NC(=O)C3CC(C)=CCC3C(=O)O)sc2c1 (stereo not drawn)	/	/	i	/	/	/
O=C(O)CCNc1cc(Cl)ccc1Oc1ccc(Cl)cc1	/	/	i	/	/	/
O=c1[nH]c2cc(Cl)c(Cl)cc2[nH]c1=O	/	-4.3	+	/	/	/
CN1/C(=C\C(=O)c2cccs2)Sc2ccccc21	68.2*	-5.7	i	5.2	-9.0	1.1
COC(=O)C1=C(C)NC(=O)CC1c1ccc(Cl)c([N+](=O)[O-])c1 (stereo not drawn)	/	/	i	/	/	/
Cc1cc(C)c(C#N)c(N2CCN(CCOc3ccc(Cl)cc3)CC2)n1	100.0*	-1.3	/	2.3	-17.0	8.5
COc1nc(OC/C(N)=N/O)nc(N2CCOCC2)n1	-18.1	0.1	i	3.0	65.5*	-10.9
COc1ccc(-c2cnc(SCC(=O)Nc3ccc4c(c3)OCO4)n2Cc2ccco2)cc1	66.0*	-3.3	i	6.1	-12.1	2.6
Cc1ccc(Cn2ncn3c(cc4ccccc43)c2=O)cc1	64.6*	-2.4	i	1.9	-6.1	-2.3
CCC(c1nnc(SCC(=O)Nc2nnc(-c3ccccc3)o2)o1)N(C)C (stereo not drawn)	-10.2	-9.3	i	1.3	-7.5	11.9
O=C1N(O)C2(C=CCCC2)/C(=N\O)C12CCCCC2 (stereo not drawn)	6.0	-1.2	i	33.5*	-1.2	3.3
COc1ccccc1NC(=O)c1nc[nH]c1C(=O)Nc1ccccc1OC	-10.7	-5.1	/	-0.2	-4.8	13.9
O=C(CCNc1cc(Cl)cc(Cl)c1)c1ccco1	85.5*	2.3	i	5.6	1.9	1.3
SMILES	Ecoli tolC	Hsp90 inh	BAP1 inh	E coli RNAP	Cdc25B inh	MKP-1 inh
CC1=CC(C)(C)Nc2ccc(C)cc21	-6.5	3.6	/	4.5	5.4	-5.2
Cc1ccc(C)c(SCC(=O)Nc2nnc(-c3ccccc3)o2)c1	99.5*	-1.5	i	10.9	-9.8	-3.1
Cc1cc(NC(=O)CSc2nc3sc4c(c3c(=O)n2C)CCCC4)no1	-8.5	-2.2	/	2.2	4.7	-5.6
CCc1ccc(C(=O)CSC2=C(C#N)C(c3ccco3)C(C(C)=O)=C(C)N2)cc1 (stereo not drawn)	35.1	-6.4	i	9.4	-1.0	8.1
Cc1cccc(N2CCN(S(=O)(=O)c3ccc4c(c3)CCN4C(=O)CCC(=O)O)CC2)c1C	37.7	-2.0	i	7.1	8.7	51.4*
Cc1ccc(SCc2nc(-c3ccncc3)no2)cc1	10.8	-1.0	i	6.0	-10.5	-6.8
O=C(NCc1ccccc1)c1c(O)c2cccc3c2n(c1=O)CCC3	18.6	-6.0	i	9.6	2.4	27.3
O=[N+]([O-])c1cc(S(=O)(=O)C(Cl)(Cl)Br)ccc1NC1CCCC1	/	/	i	/	/	/
N=c1n(Cc2ccccc2)c2ccccc2n1CC(O)COc1ccccc1 (stereo not drawn)	62.7*	0.3	i	/	-20.6	1.8
O=c1n(Cc2ccccc2)c2cc(Cl)cnc2n1Cc1ccccc1	88.8*	-0.9	i	-3.9	1.7	-6.4
COc1ccccc1N1CCN(C(=O)c2oc3cc(C)c(C)cc3c2C)CC1	71.6*	1.7	i	-13.0	0.4	9.2
CCCn1c(=O)c(C(=O)Nc2ccccc2C(=O)OCC)c(O)c2ccccc21	0.0	-4.2	i	0.7	1.1	-9.8
CCCCCc1c(C)nc(Nc2ccccc2)[nH]c1=O	75.0*	-0.8	i	2.8	-0.8	11.0
O=C(Nc1ccccc1)c1cccnc1N1CCOCC1	-30.3	1.5	i	2.6	53.2*	0.5
CCSc1oc(-c2ccccc2)nc1S(=O)(=O)c1ccccc1	68.6*	-21.8	/	5.9	-2.3	-9.4
Cc1nn(-c2nc3ccccc3[nH]2)c(N)c1-c1ccccc1	75.8*	19.8	i	3.2	3.1	1.8
O=C(COc1cccc2ccccc12)N1CCN(c2ccccc2)CC1	66.3*	/	/	/	-4.6	15.5
O=C(C1CCC1)N1CCc2cc(S(=O)(=O)NC3CCCC3)ccc21	-18.5	-1.8	i	1.5	-8.4	-3.7
CN1CCN(Cc2cc(Br)c(O)c3ncccc23)CC1	/	/	i	/	/	/
Cc1ccc2c(c1)c1c(n2CC(O)Cn2c(C)nc3ccccc32)C(=O)CCC1 (stereo not drawn)	37.6	-0.8	i	5.5	-5.3	33.3
CCOC(=O)N1CCC(c2cc(=O)n3[nH]c(C)c(-c4ccc(F)cc4)c3n2)CC1	98.7*	-1.9	i	-6.0	3.6	34.7
CCCCCCOC(=O)C1=C(C)NC(=O)NC1c1ccc(Br)cc1 (stereo not drawn)	/	/	i	/	/	/
CCCSc1nc2c(cnn2-c2ccccc2)c(=O)[nH]1	11.1	0.4	i	4.3	-2.1	3.4
O=C(Nc1nc(-c2ccc3c(c2)OCO3)cs1)C1COc2ccccc2O1 (stereo not drawn)	54.6	91.1*	i	6.2	-5.0	-3.9
O=C(NCCCn1ccnc1)c1noc2c1CCc1ccccc1-2	6.3	62.8*	i	7.8	-4.1	0.9
SMILES	Ecoli tolC	Hsp90 inh	BAP1 inh	E coli RNAP	Cdc25B inh	MKP-1 inh
O=C(CSc1nnc(-c2ccccn2)n1Cc1ccco1)c1ccccc1	4.4	/	/	-2.0	-14.1	10.5
Cc1ccc(NC(=O)c2nnn(-c3cc(C)cc(C)c3)c2N)cc1	66.6*	0.6	i	-3.9	-11.9	-17.6
CCSc1nnc(NC(=O)CSc2nccn2-c2cccc(C)c2C)s1	84.3*	2.5	i	0.7	31.9	10.5
Cc1cccc(-n2ncc3c(N4CCCC4)ncnc32)c1	2.7	-1.8	i	/	-14.4	6.4
O=C1CC(Cc2ccccc2)C(=O)N1Cc1ccccc1 (stereo not drawn)	/	/	i	/	/	/
COc1ccc(Cl)cc1CN1CCN(c2nc(C)cc(C)c2C#N)CC1	96.9*	-4.0	i	4.8	-31.0	-25.9
